Source: ChEMBL document CHEMBL4400509, “Conversion of Quinazoline Modulators from Inhibitors to Activators of β-Glucocerebrosidase” (J Med Chem, 2019)
Activity calls are given as the source filed them. The rule behind the calls is not given here.

What was measured:
[1] = molecular target: T1, Lysosomal acid glucosylceramidase (Homo sapiens, UniProt P04062); assay: Activation of wild type recombinant human lysosomal beta-glucocerebrosidase using 4-methylumbelliferyl-beta-D-glucopyranoside as substrate preincubated for 5 mins followed by substrate addition and measured after 30 mins by fluorescence assay
T1 sequence (P04062 whole entry): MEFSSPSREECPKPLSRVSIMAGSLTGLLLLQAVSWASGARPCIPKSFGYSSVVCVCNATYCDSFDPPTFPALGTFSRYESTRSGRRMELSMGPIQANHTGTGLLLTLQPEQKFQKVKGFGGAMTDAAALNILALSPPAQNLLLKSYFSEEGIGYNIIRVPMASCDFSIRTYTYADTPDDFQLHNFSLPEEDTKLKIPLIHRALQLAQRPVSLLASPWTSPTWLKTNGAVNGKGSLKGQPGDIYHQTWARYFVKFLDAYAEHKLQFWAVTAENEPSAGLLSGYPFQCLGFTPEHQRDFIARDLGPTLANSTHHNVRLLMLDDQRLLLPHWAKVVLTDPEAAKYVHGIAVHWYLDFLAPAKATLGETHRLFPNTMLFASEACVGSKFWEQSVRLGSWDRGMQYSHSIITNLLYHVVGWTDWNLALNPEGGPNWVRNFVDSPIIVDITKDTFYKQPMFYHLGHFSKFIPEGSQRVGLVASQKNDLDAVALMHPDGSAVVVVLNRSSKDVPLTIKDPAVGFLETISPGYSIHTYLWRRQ
How it was run: (§1)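 Recombinant wild-type human GCase (velaglucerase alfa), 7.5 nM final, in 50 mM citric acid/176 mM K2HPO4/0.01% Tween-20, pH 5.9. Enzyme was preincubated 5 min at room temperature with compound (12-point series, 48 nM–100 μM final). 4MU-β-Glc (1.5 mM final) was added, and the reaction ran 30 min at 37 °C. It was stopped with 1 M NaOH/1 M glycine, pH 10, and read at ex 365/em 440 nm. Triplicate, mean.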

[2] = molecular target: T2, Lysosomal acid glucosylceramidase (Homo sapiens) (UniProt P04062); assay: Activation of wild type recombinant human lysosomal beta-glucocerebrosidase at 0.048 to 100 uM using 4-methylumbelliferyl-beta-D-glucopyranoside as substrate preincubated for 5 mins followed by substrate addition and measured after 30 mins by fluorescence assay relative to control; how it was run: as §1
T2 sequence (whole entry): T1 sequence (P04062 whole entry)

[3] = molecular target: T1, Lysosomal acid glucosylceramidase; assay: Inhibition of wild type recombinant human lysosomal beta-glucocerebrosidase using 4-methylumbelliferyl-beta-D-glucopyranoside as substrate preincubated for 5 mins followed by substrate addition and measured after 30 mins by fluorescence assay
Homo sapiens = organism: Homo sapiens; assay: Induction of post-ER GCase activity in fibroblast cells harboring N370S/84GG double mutant derived from Gaucher's disease patient at 25 uM using PFB-FDGlu as substrate preincubated for 3 days followed by substrate addition and measured after 1 hr for every 20 mins in presence of bafilomycin by fluorescence assay; assay type: cell-based
Fibroblast = assay: Induction of post-ER GCase level in fibroblast cells harboring N370S/84GG double mutant derived from Gaucher's disease patient at 25 uM by immunoblotting analysis; assay type: functional, cell-based; details: Homo sapiens
How it was run: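 N370S/84GG patient fibroblasts, compound-treated 3 days (DMSO 0.1% v/v vehicle) and lysed in 1% Triton X-100. Lysates were left undigested or digested with Endo H or PNGase F. They were then immunoblotted for GCase with GAPDH as loading control, and post-ER form was taken as Endo H-resistant band. n = 4.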

| Compound | AC50 ([1]; read-out: AC50) | Emax [2] | further results |
| --- | --- | --- | --- |
| CN(CCOc1ccccc1)c1nc(-c2ccoc2)nc2ccccc12 | 1.68 µM | 145% | – |
| CN(CCOc1ccccc1)c1nc(-c2cccs2)nc2ccccc12 | – | inactive | AC50 [1]: Not Active |
| CN(CCOc1ccccc1)c1nc(-c2ccsc2)nc2ccccc12 | – | inactive | AC50 [1]: Not Active |
| CN(Cc1ccc2c(c1)OCO2)c1nc(-c2cccnc2)nc2ccccc12 | 1.63 µM | 160% | – |
| CN(c1nc(-c2cccnc2)nc2ccccc12)C1CCCCCC1 | – | – | IC50 [3]: 9.94 µM |
| c1ccc(CC2CCCCN2c2nc(-c3cccnc3)nc3ccccc23)cc1 (configuration not stated) | 4.47 µM | 364% | – |
| CN(c1nc(-c2cccnc2)nc2ccccc12)C1CCCC1 | 6.36 µM | 149% | – |
| c1cncc(-c2nc(N3CCCOCC3)c3ccccc3n2)c1 | 44.1 µM | 423% | – |
| CN(Cc1nc2ccccc2s1)c1nc(-c2cccnc2)nc2ccccc12 | 6.9 µM | 517% | – |
| CN1Cc2ccc(CN(C)c3nc(-c4cccnc4)nc4ccccc34)cc2C1 | 14.9 µM | 428% | – |
| CN(Cc1nc2ccccc2o1)c1nc(-c2cccnc2)nc2ccccc12 | 16.1 µM | 643% | – |
| c1ccc(OCCCNc2nc(-c3cccnc3)nc3ccccc23)cc1 | – | – | IC50 [3]: 2.54 µM |
| CC(CNc1nc(-c2cccnc2)nc2ccccc12)Oc1ccccc1 (configuration not stated) | – | – | IC50 [3]: 4.24 µM |
| CN(CCOc1ccccc1)c1nc(-c2ccccn2)nc2ccccc12 | > 50 µM | – | – |
| CC(COc1ccccc1)Nc1nc(-c2cccnc2)nc2ccccc12 (configuration not stated) | – | – | IC50 [3]: 1.88 µM |
| CN(C[C@@H]1COc2ccccc2O1)c1nc(-c2cccnc2)nc2ccccc12 | 2.37 µM | 296% | – |
| c1cncc(-c2nc(N3CCc4c([nH]c5ccccc45)C3)c3ccccc3n2)c1 | 4.27 µM | 175% | – |
| c1ccc(COCCNc2nc(-c3cccnc3)nc3ccccc23)cc1 | – | – | IC50 [3]: 7.3 µM |
| c1cncc(-c2nc(N3CCOc4ccccc4C3)c3ccccc3n2)c1 | 9.74 µM | 438% | – |
| c1cncc(-c2nc(N3CCc4[nH]c5ccccc5c4C3)c3ccccc3n2)c1 | – | inactive | AC50 [1]: Not Active |
| CN(CCOc1ccccc1)c1nc(-c2ccco2)nc2ccccc12 | 21.7 µM | 229% | – |
| CN(Cc1ccc2nsnc2c1)c1nc(-c2cccnc2)nc2ccccc12 | 1.84 µM | 337% | – |
| CN(c1nc(-c2cccnc2)nc2ccccc12)C1CCCCC1 | 2.36 µM | 137% | – |
| CN(c1nc(-c2cccnc2)nc2ccccc12)[C@H]1CCc2ccccc2C1 | – | – | IC50 [3]: 0.43 µM |
| CN(c1nc(-c2cccnc2)nc2ccccc12)[C@@H]1CCc2ccccc2C1 | – | – | IC50 [3]: 5.87 µM |
| CN(c1nc(-c2cccnc2)nc2ccccc12)C1CCCCCCC1 | – | – | IC50 [3]: 8.38 µM |
| CN(Cc1ccc2c(c1)OCCO2)c1nc(-c2cccnc2)nc2ccccc12 | 4.88 µM | 488% | – |
| CN(Cc1nc2ccccc2[nH]1)c1nc(-c2cccnc2)nc2ccccc12 | 7.92 µM | 197% | – |
| OC[C@H]1CNC[C@@H](O)[C@@H]1O | – | – | Activity (Homo sapiens): inactive; Activity (Fibroblast): inactive |

The next lines start with results.

| AC50 ([1]; read-out: AC50) | Emax [2] | Compound | further results |
| --- | --- | --- | --- |
| – | inactive | c1ccc(OCCN(CC2CC2)c2nc(-c3cccnc3)nc3ccccc23)cc1 | AC50 [1]: Not Active |
| 3.18 µM | 132% | CCCN(CCOc1ccccc1)c1nc(-c2cccnc2)nc2ccccc12 | – |
| 1.63 µM | 674% | CN(Cc1cnc2ccccc2n1)c1nc(-c2cccnc2)nc2ccccc12 | – |
| 5.38 µM | 478% | CCN(CCOc1ccccc1)c1nc(-c2cccnc2)nc2ccccc12 | – |
| – | inactive | CN(CCOc1ccccc1)c1nc(-c2ccccc2)nc2ccccc12 | AC50 [1]: Not Active |
| – | 223% | CN(CCCc1ccccc1)c1nc(-c2cccnc2)nc2ccccc12 | – |
| 5.18 µM | 160% | c1ccc(CC2CCCN(c3nc(-c4cccnc4)nc4ccccc34)C2)cc1 (configuration not stated) | – |
| 16.9 µM | 394% | CN(CCOCc1ccccc1)c1nc(-c2cccnc2)nc2ccccc12 | – |
| 2.89 µM | 690% | CN(CCOc1ccccc1)c1nc(-c2ccncc2)nc2ccccc12 | – |
| 8.97 µM | 390% | CC(CN(C)c1nc(-c2cccnc2)nc2ccccc12)Oc1ccccc1 (configuration not stated) | – |
| 2.3 to 3.55 µM | 552 to 761% | CN(CCOc1ccccc1)c1nc(-c2cccnc2)nc2ccccc12 | – |
| 1.39 µM | 126% | CN(CCc1ccccc1)c1nc(-c2cccnc2)nc2ccccc12 | – |
| 1.17 µM | 276% | c1ccc(OC2CCN(c3nc(-c4cccnc4)nc4ccccc34)C2)cc1 (configuration not stated) | – |
| 4.66 µM | 130% | c1ccc(C2CCCN(c3nc(-c4cccnc4)nc4ccccc34)C2)cc1 (configuration not stated) | – |
| 3.8 µM | 155% | CN(Cc1ccc2ccccc2c1)c1nc(-c2cccnc2)nc2ccccc12 | – |
| 0.89 µM | 634% | CN(CCOc1ccccc1)c1nc(-c2cncnc2)nc2ccccc12 | – |
| 3.99 µM | 190% | CN(CCCCc1ccccc1)c1nc(-c2cccnc2)nc2ccccc12 | – |
| 7.52 µM | 345% | CC(COc1ccccc1)N(C)c1nc(-c2cccnc2)nc2ccccc12 (configuration not stated) | – |
| 1.56 µM | 140% | c1ccc(OCCNc2nc(-c3cccnc3)nc3ccccc23)cc1 | – |
| 3.65 µM | 302% | c1ccc(O[C@@H]2CCCN(c3nc(-c4cccnc4)nc4ccccc34)C2)cc1 | – |
| 4.75 µM | 237% | c1ccc(O[C@H]2CCCN(c3nc(-c4cccnc4)nc4ccccc34)C2)cc1 | – |
| 6.16 µM | 208% | CN(CCCOc1ccccc1)c1nc(-c2cccnc2)nc2ccccc12 | – |
